Experimental data reported in ChEMBL document CHEMBL4393672, “High affinity CXCR4 inhibitors generated by linking low affinity peptides” (Eur J Med Chem, 2019).
Active and inactive are the calls of the source. The rule behind the calls is not given here. Residues, ends and D or L forms follow the SMILES beside them.

Tests used:
[1] = test system: PBMC; assay: Cytotoxicity against HIV1 NL4-3 infected in human PBMC cells assessed as cell viability at 50 uM preincubated with cells for 2 hrs followed by viral infection for 2 hrs and measured after 5 days by CellTiter-Blue assay; format: cell-based; settings: 120 h
In short: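 PBMCs were seeded at the anti-HIV assay densities and treated in parallel under the same X4 infection and compound exposure conditions. After 5 days at 37°C, viability was read by CellTiter-Blue fluorescence (560/590 nm). The top concentration tested was 50 μM.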

[2] = test system: C-X-C chemokine receptor type 4 (Homo sapiens), P61073 [Q200A]; assay: Binding affinity to CXCR4 Q200A mutant (unknown origin) expresssed in CHO cells at 200 nM incubated for 30 mins by 12G5 antibody based fluorescence analysis; format: cell-based
Chain of C-X-C chemokine receptor type 4 (Homo sapiens), P61073 [Q200A] (P61073 whole entry Q200A): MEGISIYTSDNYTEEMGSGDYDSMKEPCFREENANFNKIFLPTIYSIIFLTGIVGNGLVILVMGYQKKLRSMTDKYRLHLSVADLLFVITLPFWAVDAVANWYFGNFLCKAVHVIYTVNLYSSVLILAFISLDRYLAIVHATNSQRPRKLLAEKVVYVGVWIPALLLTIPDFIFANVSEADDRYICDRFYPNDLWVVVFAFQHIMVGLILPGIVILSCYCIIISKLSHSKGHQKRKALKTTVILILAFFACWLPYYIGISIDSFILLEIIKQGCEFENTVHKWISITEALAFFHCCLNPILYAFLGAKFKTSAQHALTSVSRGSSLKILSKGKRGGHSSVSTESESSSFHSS
In short: (§1)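 Mutational mapping in CHO cells expressing wild-type or mutant CXCR4, 5×10^5 cells/well. Cells were incubated with a single 200 nM peptide concentration plus 12G5 anti-CD184 antibody in FACS buffer on ice for 30 min. FITC anti-mouse IgG was then added for 30 min on ice. Fluorescence was read at 485/528 nm and normalized to control, in duplicate across at least three experiments.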

[3] = test system: C-X-C chemokine receptor type 4 (Homo sapiens), P61073 [V112A]; assay: Competitive binding affinity to CXCR4 V112A mutant (unknown origin) expresssed in CHO cells at 200 nM incubated for 30 mins by 12G5 antibody based fluorescence analysis; format: cell-based; in short: as §1
Chain of C-X-C chemokine receptor type 4 (Homo sapiens), P61073 [V112A] (P61073 whole entry V112A): as the sequence (P61073 whole entry Q200A) above, with V112A, A200Q counted along it

[4] = target: T1, C-X-C chemokine receptor type 4 (Homo sapiens, UniProt P61073); assay: Inhibition of N-terminal flag-tagged CXCR4 (unknown origin) internalization expressed in CHO cells incubated for 45 mins and measured after 1 hr by FITC-labeled anti-flag antibody based fluorescence analysis
T1 sequence (P61073 whole entry): as the sequence (P61073 whole entry Q200A) above, with A200Q counted along it

[5] = test system: C-X-C chemokine receptor type 4 (Homo sapiens), P61073 [R30A]; assay: Binding affinity to CXCR4 R30A mutant (unknown origin) expresssed in CHO cells at 200 nM incubated for 30 mins by 12G5 antibody based fluorescence analysis; format: cell-based; in short: as §1
Chain of C-X-C chemokine receptor type 4 (Homo sapiens), P61073 [R30A] (P61073 whole entry R30A): as the sequence (P61073 whole entry Q200A) above, with R30A, A200Q counted along it

[6] = test system: C-X-C chemokine receptor type 4 (Homo sapiens), P61073 [E288Q]; assay: Binding affinity to CXCR4 E288Q mutant (unknown origin) expresssed in CHO cells at 200 nM incubated for 30 mins by 12G5 antibody based fluorescence analysis; format: cell-based
Chain of C-X-C chemokine receptor type 4 (Homo sapiens), P61073 [E288Q] (P61073 whole entry E288Q): as the sequence (P61073 whole entry Q200A) above, with A200Q, E288Q counted along it
In short: (§2)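 Wild-type or mutant CXCR4 cells (5×10⁵/well) incubated with single 200 nM concentration in FACS buffer (0.5% BSA, 0.05% azide in PBS) plus 12G5 anti-CD184 antibody, 30 min on ice; washed, FITC anti-mouse IgG 30 min on ice; fluorescence 485ex/528em; duplicates, ≥3 independent experiments, normalized as percent of control.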

[7] = target: T1, C-X-C chemokine receptor type 4; assay: Competitive binding affinity to CXCR4 receptor (unknown origin) expressed in CHO cells incubated for 40 mins by 12G5 antibody based fluorescence analysis; format: cell-based
[8] = target: T1, C-X-C chemokine receptor type 4; assay: Competitive binding affinity to CXCR4 in human SupT1 cells incubated for 40 mins by 12G5 antibody based fluorescence analysis; format: cell-based
[9] = test system: C-X-C chemokine receptor type 4 (Homo sapiens), P61073 [W94A]; assay: Competitive binding affinity at CXCR4 W94A mutant (unknown origin) expressed in CHO cells at 200 nM incubated for 30 mins by 12G5 antibody based fluorescence analysis; format: cell-based; in short: as §2
Chain of C-X-C chemokine receptor type 4 (Homo sapiens), P61073 [W94A] (P61073 whole entry W94A): as the sequence (P61073 whole entry Q200A) above, with W94A, A200Q counted along it

[10] = target: T1, C-X-C chemokine receptor type 4; assay: Antagonist activity at CXCR4 receptor in human SupT1 cells assessed as inhibition of SDF-1alpha-induced calcium release at 1 uM preincubated for 2 to 3 mins followed by SDF-1alpha addition by Fluo-4AM dye based fluorescence assay relative to control; format: functional, cell-based
In short: (§3)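 SupT1 cells loaded with Fluo-4AM (2 µM) plus probenecid (5 µM) for 30 min at 37°C in HBSS/20 mM HEPES, washed; 1×10⁶ cells/mL exposed to compound 2–3 min, then stimulated with 50 nM SDF-1α; fluorescence read at […]/510em.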

[11] = Stability of compound in water assessed as compound remaining at 1mM at 37 degC after 48 hrs by HPLC analysis relative to control; format: physicochemical; settings: read-out: Stability
[12] = target: T1, C-X-C chemokine receptor type 4; assay: Antagonist activity at CXCR4 receptor in human SupT1 cells assessed as inhibition of SDF-1alpha-induced calcium release preincubated for 2 to 3 mins followed by SDF-1alpha addition by Fluo-4AM dye based fluorescence assay; format: functional, cell-based; in short: as §3
[13] = test system: C-X-C chemokine receptor type 4 (Homo sapiens), P61073 [Y45A]; assay: Competitive binding affinity to CXCR4 Y45A mutant (unknown origin) expressed in CHO cells at 200 nM incubated for 30 mins by 12G5 antibody based fluorescence analysis; format: cell-based; in short: as §2
Chain of C-X-C chemokine receptor type 4 (Homo sapiens), P61073 [Y45A] (P61073 whole entry Y45A): as the sequence (P61073 whole entry Q200A) above, with Y45A, A200Q counted along it

[14] = target: T1, C-X-C chemokine receptor type 4; assay: Antagonist activity at CXCR4 (unknown origin) in CHO cells assessed as reduction in SDF-1alpha-induced ERK phosphorylation level at 50 uM incubated for 30 mins followed by SDF1-alpha addition measured after 5 mins by Western blot analysis; format: cell-based
In short: (§4)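 CXCR4-expressing CHO cells grown in DMEM with 10% FBS, seeded at 10^6 cells/well for 24 h, then moved to serum-free medium. Cells were pretreated with 50 μM peptide for 30 min, then stimulated with 12.5 nM SDF-1α for 5 min. Lysates were adjusted to 3 mg/mL, run on 12% SDS-PAGE and immunoblotted for phospho-AKT/ERK with ECL detection. Bands were quantified by densitometry as % control.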

[15] = target: T1, C-X-C chemokine receptor type 4; assay: Antagonist activity at CXCR4 (unknown origin) expressed in CHO cells assessed as reduction in basal phosphorylated AKT expression at 50 uM incubated for 30 mins followed by measured after 5 mins by Western blot analysis; format: cell-based
[16] = test system: C-X-C chemokine receptor type 4 (Homo sapiens), P61073 [W195A]; assay: Competitive binding affinity to CXCR4 W195A mutant (unknown origin) expresssed in CHO cells at 200 nM incubated for 30 mins by 12G5 antibody based fluorescence analysis; format: cell-based; in short: as §2
Chain of C-X-C chemokine receptor type 4 (Homo sapiens), P61073 [W195A] (P61073 whole entry W195A): as the sequence (P61073 whole entry Q200A) above, with W195A, A200Q counted along it

[17] = test system: C-X-C chemokine receptor type 4 (Homo sapiens), P61073 [D262N]; assay: Binding affinity to CXCR4 D262N mutant (unknown origin) expresssed in CHO cells at 200 nM incubated for 30 mins by 12G5 antibody based fluorescence analysis; format: cell-based; in short: as §2
Chain of C-X-C chemokine receptor type 4 (Homo sapiens), P61073 [D262N] (P61073 whole entry D262N): as the sequence (P61073 whole entry Q200A) above, with A200Q, D262N counted along it

[18] = test system: Human immunodeficiency virus 1; assay: Antiviral activity against Human immunodeficiency virus 1 NL4-3 infected in human PBMC cells assessed as inhibition of extracellular p24 level preincubated with cells for 2 hrs followed by viral infection for 2 hrs and measured after 5 days by ELISA
[19] = Stability of compound in 10% FBS assessed as compound remaining at 1mM after 1 hr by HPLC analysis relative to control; format: ADME, cell-free, Bos taurus, Serum; settings: cattle, read-out: Stability
In short: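 Peptide dissolved at 1 mM in culture medium with 10% FBS, incubated at 37°C; samples taken over time and analysed by C18 HPLC, UV 220 nm; remaining peptide from peak intensity relative to original peak.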

[20] = test system: C-X-C chemokine receptor type 4 (Homo sapiens), P61073 [Y116A]; assay: Competitive binding affinity at CXCR4 Y116A mutant (unknown origin) expressed in CHO cells at 200 nM incubated for 30 mins by 12G5 antibody based fluorescence analysis; format: cell-based; in short: as §2
Chain of C-X-C chemokine receptor type 4 (Homo sapiens), P61073 [Y116A] (P61073 whole entry Y116A): as the sequence (P61073 whole entry Q200A) above, with Y116A, A200Q counted along it

[21] = target: T1, C-X-C chemokine receptor type 4; assay: Antagonist activity at CXCR4 (unknown origin) in CHO cells assessed as reduction in SDF-1alpha-induced Akt phosphorylation level at 50 uM incubated for 30 mins followed by SDF1-alpha addition measured after 5 mins by Western blot analysis; format: cell-based; in short: as §4
[22] = test system: Human immunodeficiency virus 1; assay: Antiviral activity against Human immunodeficiency virus 1 NL4-3 infected in human PBMC cells assessed as reduction in intracellular p24 level at 100 nM preincubated with cells 2 hrs followed by viral infection and measured after 24 hrs by ELISA; format: functional
In short: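 PBMCs from healthy donors (2.5×10^6 cells/mL) were exposed to compound for 2 h, washed, and infected with HIV-1 NL4-3 at MOI 0.02 for 2 h at 37°C. Cells were washed, resuspended in complete medium and incubated 24 h. Cells were then lysed with protease inhibitor, and intracellular p24 was quantified by ELISA.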

[23] = test system: C-X-C chemokine receptor type 4 (Homo sapiens), P61073 [D97A]; assay: Binding affinity to CXCR4 D97A mutant (unknown origin) expresssed in CHO cells at 200 nM incubated for 30 mins by 12G5 antibody based fluorescence analysis; format: cell-based; in short: as §2
Chain of C-X-C chemokine receptor type 4 (Homo sapiens), P61073 [D97A] (P61073 whole entry D97A): as the sequence (P61073 whole entry Q200A) above, with D97A, A200Q counted along it

| SMILES | Activity [6] | IC50 [7] | IC50 [8] | Activity [9] | Activity [13] | Activity [16] | Activity [17] | inhibition [18] | Activity [20] | other results |
| --- | --- | --- | --- | --- | --- | --- | --- | --- | --- | --- |
| CC(C)C[C@@H](N)C(=O)NCC(=O)N[C@H](C)C(=O)N[C@H](CO)C(=O)N[C@H](Cc1c[nH]c2ccccc12)C(=O)N[C@H](Cc1cnc[nH]1)C(=O)N[C@H](CCCNC(=N)N)C(=O)N1CCC[C@@H]1C(=O)N[C@H](CC(=O)O)C(=O)N[C@H](CCCCN)C(=O)N[C@H](CCCCN)C(=O)N[C@H](CCCNC(=N)N)C(=O)NCCCCCC(=O)N[C@@H](CCCCN)C(=O)N[C@@H](CCCNC(=N)N)C(=O)N[C@@H](CCCCN)C(=O)N[C@H](C(=O)N[C@@H](CC(N)=O)C(=O)N[C@@H](CC(N)=O)C(=O)N[C@@H](CC(N)=O)C(=O)N1CCC[C@H]1C(=O)N[C@@H](CCCNC(=N)N)C(=O)N[C@H](C(=O)N[C@@H](CS)C(=O)O)[C@@H](C)O)[C@@H](C)O | inactive | 16 nM | 14 nM | inactive | inactive | inactive | inactive | Dose-dependent effect | inactive | Activity [1]: Non-Toxic; Activity [2]: inactive; Activity [3]: inactive; Activity [4]: inactive; Activity [5]: Active; inhibition [10]: 100%; remaining at 48 h, 1000 µM [11]: 87%; inhibition [12]: Dose-dependent effect; Activity [14]: Active; Activity [15]: Active; IC50 [18]: 93 nM; remaining at 1 h, 1000 µM [19]: 80%; Activity [21]: Active; inhibition at 0.1 µM [22]: 16% |
| CC(C)C[C@@H](N)C(=O)NCC(=O)N[C@H](C)C(=O)N[C@H](CO)C(=O)N[C@H](Cc1c[nH]c2ccccc12)C(=O)N[C@H](Cc1cnc[nH]1)C(=O)N[C@H](CCCNC(=N)N)C(=O)N1CCC[C@@H]1C(=O)N[C@H](CC(=O)O)C(=O)N[C@H](CCCCN)C(N)=O (HELM PEPTIDE1{[dL].G.[dA].[dS].[dW].[dH].[dR].[dP].[dD].[dK].[am]}$$$$V2.0) | inactive |  |  | Active | Active | inactive | inactive | inactive | Active | Activity [23]: inactive; inhibition [22]: inactive |
| CC[C@H](C)[C@H](NC(=O)[C@H](CC(=O)O)NC(=O)CNC(=O)[C@H](CCCCN)NC(=O)[C@H](CCCNC(=N)N)NC(=O)[C@H](CCCCN)NC(=O)CCCCCN)C(=O)N[C@@H](CCCNC(=N)N)C(=O)N[C@@H](CCC(N)=O)C(=O)N[C@@H](C)C(=O)N[C@@H](Cc1cnc[nH]1)C(=O)N[C@@H](CS)C(N)=O (HELM PEPTIDE1{[NCCCCCC(=O)[*:2]].K.R.K.G.D.I.R.Q.A.H.C.[am]}$$$$V2.0) |  | > 50000 nM | > 50000 nM |  |  |  |  |  |  |  |
